Results on four compounds are retold here after ChEMBL document CHEMBL3576788, “Dual-Mode HDAC Prodrug for Covalent Modification and Subsequent Inhibitor Release” (J Med Chem, 2015).

Where a chain is given by its changes, count along the chain named. Active and inactive are the calls of the source. No cut-off for these calls is given here.

One may read the IC50 as the concentration that gives 50% inhibition. In general, EC50 refers to the concentration that produces a half-maximal response.

Data set [1] can be described thus: Retention time of the compound in HEPES buffer treated with SAHA-TAP at pH 7.4 by LC-MS analysis in presence of GSH. Format: physicochemical. The method, boiled down:
(§1)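 Compound incubated with GSH (2 mM, 2 equiv) in 50 mM HEPES, pH 7.4, for 2 h at 37 °C. Products resolved by analytical HPLC, with peak identities assigned by LC-MS from retention times.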

Data set [2] can be described thus: Stability in human plasma assessed as compound remaining after 2 hrs by HPLC analysis. Format: ADME, cell-free. Particulars: read-out: Stability. The gist of the method: (§2)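 Pooled normal human plasma pre-warmed 2 min at 37 °C, spiked from a 5.0 mM DMSO stock, run in duplicate. Aliquots taken at 0–120 min, quenched with ACN, centrifuged and filtered. Analysed by reverse-phase C18 HPLC; percent parent is peak area relative to the 0 min sample.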

The subject of data set [3] is T1, Histone deacetylase 8 (Homo sapiens), Q9BY41 [C153A].
T1 sequence (whole entry): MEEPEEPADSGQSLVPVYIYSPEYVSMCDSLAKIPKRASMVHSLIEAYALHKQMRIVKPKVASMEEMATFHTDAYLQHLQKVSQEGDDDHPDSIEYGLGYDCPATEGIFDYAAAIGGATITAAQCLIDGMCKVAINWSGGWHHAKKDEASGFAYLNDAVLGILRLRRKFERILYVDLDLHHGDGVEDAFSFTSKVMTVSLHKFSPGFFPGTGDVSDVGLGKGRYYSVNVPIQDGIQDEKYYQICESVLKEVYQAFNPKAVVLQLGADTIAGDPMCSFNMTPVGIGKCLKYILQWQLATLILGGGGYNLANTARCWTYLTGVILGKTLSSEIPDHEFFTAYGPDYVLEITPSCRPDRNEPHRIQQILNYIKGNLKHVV
Put plainly: Binding affinity to human HDAC8 C153A mutant assessed as loss of activity at 2 to 10 uM by Fluor-de-Lys activity assay. The method, boiled down:
(§3)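 Same as the wild-type method, but using the C153A HDAC8 mutant at 2 μM to start the reaction. Zn2+-reconstituted enzyme; 150 μM Fluor-de-Lys substrate with inhibitor at 30 °C, pH 8.0. Time-point aliquots quenched with trypsin/TSA. Product/substrate fluorescence ratio (ex 340, em 450/380 nm) gives progress curves.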

Data set [4] concerns the target T2, Histone deacetylase 8 (Homo sapiens) (UniProt Q9BY41).
T2 sequence (whole entry): T1 sequence (whole entry) with A153C
Kind of data set: Binding affinity to human wild type HDAC8 assessed as loss of activity at 2 to 10 uM by Fluor-de-Lys activity assay.

A short description of data set [5]: Prodrug activation assessed as GSH reactivity in HEPES buffer at pH 7.4 by LC-MS analysis. The gist of the method:
as §1

The target in a further data set is Histone deacetylase 1 (Homo sapiens, UniProt Q13547). Put plainly: Inhibition of human recombinant HDAC1 using MAZ1600 as fluorogenic substrate measured every 5 mins by optimized homogenous fluorescence based assay.
Chain of Histone deacetylase 1 (Q13547 whole entry): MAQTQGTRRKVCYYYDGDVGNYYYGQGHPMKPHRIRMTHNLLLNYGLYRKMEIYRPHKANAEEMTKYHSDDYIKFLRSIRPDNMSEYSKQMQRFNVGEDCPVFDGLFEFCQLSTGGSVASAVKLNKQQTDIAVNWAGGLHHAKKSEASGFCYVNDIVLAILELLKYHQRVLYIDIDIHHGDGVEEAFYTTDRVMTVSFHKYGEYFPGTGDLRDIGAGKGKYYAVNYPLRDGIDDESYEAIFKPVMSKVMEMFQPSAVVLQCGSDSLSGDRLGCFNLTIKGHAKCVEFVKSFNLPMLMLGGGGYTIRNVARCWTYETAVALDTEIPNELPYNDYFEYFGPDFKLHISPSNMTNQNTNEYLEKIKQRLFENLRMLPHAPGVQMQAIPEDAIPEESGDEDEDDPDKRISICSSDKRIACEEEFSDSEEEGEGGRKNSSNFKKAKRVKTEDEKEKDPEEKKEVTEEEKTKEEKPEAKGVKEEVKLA
A further data set addresses Histone deacetylase 2 (Homo sapiens, UniProt Q92769). Put plainly: Inhibition of human recombinant HDAC2 using MAZ1600 as fluorogenic substrate measured every 5 mins by optimized homogenous fluorescence based assay.
The next data set addresses Histone deacetylase 3 (Homo sapiens, UniProt O15379). Kind of data set: Inhibition of human recombinant HDAC3 using MAZ1600 as fluorogenic substrate measured every 5 mins by optimized homogenous fluorescence based assay.
Data set [6] deals with T3, Protein deacetylase HDAC6 (Homo sapiens, UniProt Q9UBN7).
T3 sequence (Q9UBN7 whole entry): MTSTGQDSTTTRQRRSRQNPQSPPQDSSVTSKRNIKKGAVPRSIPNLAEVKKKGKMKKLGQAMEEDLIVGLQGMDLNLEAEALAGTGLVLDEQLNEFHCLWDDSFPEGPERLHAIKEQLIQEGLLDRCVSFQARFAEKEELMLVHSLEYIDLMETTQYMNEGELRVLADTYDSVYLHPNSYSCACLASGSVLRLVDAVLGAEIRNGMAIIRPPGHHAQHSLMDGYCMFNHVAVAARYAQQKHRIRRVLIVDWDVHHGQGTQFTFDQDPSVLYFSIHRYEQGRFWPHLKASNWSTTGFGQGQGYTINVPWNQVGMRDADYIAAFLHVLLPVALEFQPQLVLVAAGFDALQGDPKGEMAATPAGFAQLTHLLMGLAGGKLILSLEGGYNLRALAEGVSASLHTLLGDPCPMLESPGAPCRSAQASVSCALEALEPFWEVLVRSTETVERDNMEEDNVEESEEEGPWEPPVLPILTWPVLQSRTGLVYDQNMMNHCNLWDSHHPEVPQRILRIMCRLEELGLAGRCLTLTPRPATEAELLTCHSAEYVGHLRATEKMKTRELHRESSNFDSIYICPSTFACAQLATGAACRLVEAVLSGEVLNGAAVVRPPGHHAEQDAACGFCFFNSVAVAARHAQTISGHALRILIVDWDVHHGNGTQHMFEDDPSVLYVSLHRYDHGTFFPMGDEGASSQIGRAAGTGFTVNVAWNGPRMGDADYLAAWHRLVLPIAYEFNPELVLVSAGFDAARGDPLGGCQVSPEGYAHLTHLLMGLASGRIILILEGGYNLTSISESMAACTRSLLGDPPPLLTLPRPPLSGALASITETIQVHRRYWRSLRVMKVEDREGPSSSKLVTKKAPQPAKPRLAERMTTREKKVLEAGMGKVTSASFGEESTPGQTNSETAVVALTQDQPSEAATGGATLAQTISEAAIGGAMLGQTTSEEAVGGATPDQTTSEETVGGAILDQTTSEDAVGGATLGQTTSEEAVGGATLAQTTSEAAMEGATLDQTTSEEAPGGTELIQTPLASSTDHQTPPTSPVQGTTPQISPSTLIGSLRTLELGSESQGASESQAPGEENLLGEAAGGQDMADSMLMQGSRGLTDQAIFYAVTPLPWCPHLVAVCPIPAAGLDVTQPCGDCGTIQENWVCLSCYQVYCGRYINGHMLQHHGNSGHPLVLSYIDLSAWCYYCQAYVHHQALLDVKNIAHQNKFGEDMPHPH
Kind of data set: Inhibition of human recombinant HDAC6 using MAZ1600 as fluorogenic substrate measured every 5 mins by optimized homogenous fluorescence based assay.

For data set [7], the target named is T4, Histone deacetylase 8 (Homo sapiens, UniProt Q9BY41).
T4 sequence (Q9BY41 whole entry): T1 sequence (whole entry) with A153C
Put plainly: Inhibition of human recombinant HDAC8 using MAZ1675 as fluorogenic substrate measured every 5 mins by optimized homogenous fluorescence based assay.

The subject of data set [8] is HH. Put plainly: Cytotoxicity against human HH cells assessed as cell proliferation at 50 uM after 70 hrs by MTS assay. Format: functional, cell-based. The gist of the method:
(§4)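 HH and Jurkat cells in RPMI 1640 + 10% FBS, seeded at 20 000 cells/well. Exposed directly to compound (0.5–128 μM) for 70 h. MTS reagent added for 4 h at 37 °C, absorbance at 490 nm. Each concentration run in triplicate, 2–3 trials.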
A general note: Tetrazolium dyes change colour on reduction, which living cells bring about.

For data set [9], the system named is Jurkat. Kind of data set: Cytotoxicity against human Jurkat cells assessed as cell proliferation at 50 uM after 70 hrs by MTS assay. Format: functional, cell-based. The gist of the method: as §4
A short description of data set [10]: Cytotoxicity against mouse NIH/3T3 cells assessed as cell proliferation at 50 uM after 70 hrs by MTS assay. Format: cell-based. As to conditions: nih3t3, 70 h. The gist of the method:
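NIH/3T3 cells in DMEM + 10% FBS, seeded at 5000 cells/well and allowed to attach for 16 h at 37 °C, 5% CO2. Then exposed to compound for 70 h. MTS reagent added for 2 h, absorbance at 490 nm. Triplicate wells, 2–3 trials.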

Data set [11] relates to Jurkat. Put plainly: Effect on alpha-actin level in human Jurkat cells at 6 to 20 uM after 4 hrs by Western blot analysis. Format: ADME, cell-based. The gist of the method:
(§5)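 Log-phase HH or Jurkat cells at 70% confluence treated 4 h, harvested, lysed in RIPA with protease inhibitors. Protein normalised by BCA, run on 10% SDS-PAGE and blotted to PVDF. Probed with anti-actin–HRP (plus acetylated-tubulin and tubulin antibodies) and detected by chemiluminescence.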
On the technique in general: In western blotting, separated proteins are transferred to a membrane and probed.

Data set [12] concerns HH. Kind of data set: Effect on alpha-actin level in human HH cells at 6 to 20 uM after 4 hrs by Western blot analysis. Format: ADME, cell-based. The method, boiled down:
as §5

A short description of data set [13]: Retention time of the compound in HEPES buffer at pH 7.4 by LC-MS analysis in presence of GSH. Format: physicochemical. The method, boiled down:
as §1

Data set [14] can be described thus: Aqueous stability in 50 mM HEPES buffer at pH 7.4 by HPLC chromatogram. Format: physicochemical. The gist of the method:
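Compound in 50 mM HEPES, pH 7.4, analysed by analytical HPLC right after preparation and again after 24 h at 37 °C, with no thiol present. Stability is read from the parent peak.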

The target of another data set is Albumin (Bos taurus, UniProt P02769). Put plainly: Stability of the compound assessed as bovine serum albumin-mediated drug degradation measured as compound remaining after 2 hrs by biochemical assay. Format: ADME. As to conditions: cattle, read-out: Stability.
Chain of Albumin (P02769 whole entry): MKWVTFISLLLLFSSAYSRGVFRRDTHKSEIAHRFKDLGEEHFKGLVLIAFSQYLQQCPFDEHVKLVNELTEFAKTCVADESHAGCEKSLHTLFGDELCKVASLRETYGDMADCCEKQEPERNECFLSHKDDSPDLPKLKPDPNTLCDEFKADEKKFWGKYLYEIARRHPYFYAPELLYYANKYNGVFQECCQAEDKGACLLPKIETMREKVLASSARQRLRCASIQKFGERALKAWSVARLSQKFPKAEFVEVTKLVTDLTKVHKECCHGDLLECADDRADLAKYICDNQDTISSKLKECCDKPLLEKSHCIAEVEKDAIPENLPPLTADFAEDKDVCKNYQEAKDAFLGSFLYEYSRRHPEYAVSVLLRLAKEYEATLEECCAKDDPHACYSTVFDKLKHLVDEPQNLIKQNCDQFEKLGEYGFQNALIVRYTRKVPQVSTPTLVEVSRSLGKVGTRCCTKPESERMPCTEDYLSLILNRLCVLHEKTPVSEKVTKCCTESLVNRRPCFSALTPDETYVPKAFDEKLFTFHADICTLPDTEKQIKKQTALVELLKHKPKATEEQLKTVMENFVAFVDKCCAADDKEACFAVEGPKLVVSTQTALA
Data set [15] is described as follows: Stability of the compound assessed as trypsin (unknown origin)-mediated drug degradation measured as compound remaining after 2 hrs by biochemical assay. Format: ADME. Particulars: human, read-out: Stability.
The target of data set [16] is T2, Histone deacetylase 8 (Homo sapiens). Put plainly: Binding affinity to human wild type HDAC8 assessed as retention time for protein fragment after 60 mins of treatment in presence of trypsin (reference value: 84.5 mins). The gist of the method:
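Recombinant human WT HDAC8 (1.7 μM) incubated with 12 equiv compound (20 μM) for 60 min at 37 °C. Protein isolated by SDS-PAGE, reduced (DTT, 56 °C) and alkylated (iodoacetamide), trypsin-digested overnight at 37 °C. Peptides separated on C18 with a 5–60% ACN gradient and detected by LC-MS/MS.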

The target is the same in data set [17]. Put plainly: Binding affinity to human wild type HDAC8 assessed as loss of activity measured with in 0.5 hrs by Fluor-de-Lys activity assay.
For data set [18] the target is unchanged. Put plainly: (§6) Reversible-time dependent inhibition of human wild type HDAC8 by Fluor-de-Lys activity assay. As to conditions: TDE = time-dependent effect.
For data set [19], the target named is T4, Histone deacetylase 8. Described as §6. As to conditions: read-out: Ki(app).
The subject of data set [20] is T1, Histone deacetylase 8 (Homo sapiens), Q9BY41 [C153A]. Kind of data set: Time-dependent inhibition of human HDAC8 C153A mutant by Fluor-de-Lys activity assay. The method, boiled down: as §3
Data set [21] can be described thus: Stability in human plasma assessed as compound remaining after 1 hr by HPLC analysis. Particulars: read-out: Stability. Format: ADME, cell-free. The method, boiled down: as §2
The subject of data set [22] is HH. Kind of data set: Cytotoxicity against human HH cells assessed as cell proliferation after 70 hrs by MTS assay. Format: functional, cell-based.
Data set [23] deals with Jurkat. Put plainly: Cytotoxicity against human Jurkat cells assessed as cell proliferation after 70 hrs by MTS assay. Format: functional, cell-based.
Data set [24] in a line: Cytotoxicity against mouse NIH/3T3 cells assessed as cell proliferation after 70 hrs by MTS assay. As to conditions: NIH3T3, 70 h. Format: ADME, cell-based.
For data set [25], the target named is T5, Histone deacetylase (Homo sapiens) (UniProt Q13547+O15379+Q9UBN7+Q92769+Q9UQL6+Q8WUI4+Q9BY41+Q96DB2+P56524+Q9UKV0+Q969S8). As to conditions: HH, 6 to 20 uM.
Data set [26] has as its target T5, Histone deacetylase (Homo sapiens). Particulars: Jurkat, 6 to 20 uM.
Data set [27] concerns the target T2, Histone deacetylase 8 (Homo sapiens).

Chain of Histone deacetylase 3 (O15379 whole entry): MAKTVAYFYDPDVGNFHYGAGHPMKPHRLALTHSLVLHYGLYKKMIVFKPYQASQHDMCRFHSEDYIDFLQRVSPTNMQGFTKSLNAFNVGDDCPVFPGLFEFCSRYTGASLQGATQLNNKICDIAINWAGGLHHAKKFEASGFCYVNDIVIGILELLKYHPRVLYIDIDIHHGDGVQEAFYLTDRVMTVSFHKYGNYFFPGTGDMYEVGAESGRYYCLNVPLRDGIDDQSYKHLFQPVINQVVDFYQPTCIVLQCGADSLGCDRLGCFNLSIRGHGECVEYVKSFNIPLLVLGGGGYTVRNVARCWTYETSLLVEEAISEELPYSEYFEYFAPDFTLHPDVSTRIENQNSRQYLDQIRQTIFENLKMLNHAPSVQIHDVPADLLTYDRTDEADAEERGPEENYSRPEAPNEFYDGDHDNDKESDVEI
Chain of Histone deacetylase 2 (Q92769 whole entry): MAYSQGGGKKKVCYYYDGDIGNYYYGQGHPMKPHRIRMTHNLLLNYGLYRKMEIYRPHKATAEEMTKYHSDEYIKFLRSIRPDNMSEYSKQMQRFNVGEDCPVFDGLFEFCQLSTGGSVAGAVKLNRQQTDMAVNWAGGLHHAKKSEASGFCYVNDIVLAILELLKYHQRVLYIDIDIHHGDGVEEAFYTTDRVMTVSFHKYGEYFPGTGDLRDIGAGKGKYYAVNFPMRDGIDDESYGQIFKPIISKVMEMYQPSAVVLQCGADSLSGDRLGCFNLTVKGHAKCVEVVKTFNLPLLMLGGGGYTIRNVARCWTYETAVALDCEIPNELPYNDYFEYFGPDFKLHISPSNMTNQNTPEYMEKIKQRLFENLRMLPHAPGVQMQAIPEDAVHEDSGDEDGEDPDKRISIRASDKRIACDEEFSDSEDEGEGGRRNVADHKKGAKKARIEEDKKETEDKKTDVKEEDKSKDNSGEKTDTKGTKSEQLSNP

Consider `O=C(CCCCCCC(=O)Nc1ccccc1)NO` [VORINOSTAT], for which the Retention_time in [1] was determined as 10.7 min. For the same compound, the remaining at 2 h in [2] is 55%.
For `O=C(CCCCCCC(=O)Nc1ccccc1)NOCc1ccccc1`, the inhibition result (in [3]; in [4]; with HH [8]; with Jurkat [9]) was “inactive” each time. Besides, the Activity result in [5] is listed as “Not Active”; in [10], “Non-toxic”. Also, the IC50 (at Histone deacetylase 1; on Histone deacetylase 2; at Histone deacetylase 3; in data set [6]; at Histone deacetylase 8 [7]) was more than 10 µM throughout.
As to `C=C1C(=O)C(C)=C(C)C(=O)C1(C)SC[C@H](NC(=O)CC[C@H](N)C(=O)O)C(=O)NCC(=O)O` (stereo partly drawn), the Retention_time in data set [1] came out at 10.5 min.
Turning to `CC1=C(C)C(=O)C(CONC(=O)CCCCCCC(=O)Nc2ccccc2)=C(C)C1=O`, the Activity result in the data set on Jurkat [11] and in the data set with HH [12] was “Non-toxic” throughout. Besides, in [13], the Retention_time is 14.7 min. The Stability in data set [14] is on record as more than 97%. Also, the IC50 at Histone deacetylase 1 turned out to be 0.371 µM; at Histone deacetylase 2 it was 0.255 µM; on Histone deacetylase 3, 0.149 µM; in data set [6], 0.023 µM; at Histone deacetylase 8 [7] it was 3.84 µM. The remaining at 2 h at Albumin was more than 95%; in data set [15], more than 95%; in data set [2], 52%. In addition, in data set [16], the Retention time was found to be 88.5 min. Moreover, the inhibition entry in [17], in [25] and in [26] was “Active” each time. The inhibition result in data set [18] is “tde”. Besides, the Ki at Histone deacetylase 8 [19] was determined as 7 µM. The TDI entry in data set [20] was “inactive”. The remaining at 1 h in data set [21] came out at 72%. Also, the 50% effective concentration (EC50) in the data set on HH [22] was 3.38 µM; in the data set on Jurkat [23], 6.05 µM; in [24], 9.37 µM. Also, the K1/2 in data set [27] came to 8 µM.
